# Measurements: ChEMBL document CHEMBL2040751, “Discovery of PF-04449913, a Potent and Orally Bioavailable Inhibitor of Smoothened” (ACS Med Chem Lett, 2012)
# How the values were obtained:
# Protein smoothened = Protein smoothened (Mus musculus, UniProt P56726); assay: Inhibition of Smo in mouse C3H10T1/2 cells using human recombinant SHH assessed as effect on SMO/SHH transient transcriptional activation after 20 hrs by Gli-luciferase reporter assay; assay type: cell-based, C3H 10T1/2
# [1] = biological target: Protein smoothened (Mus musculus) (UniProt P56726); assay: Potency ratio, ratio of IC50 for compound to IC50 for compound 1 in mouse C3H10T1/2 cells by SMO/SHH transient transcriptional activation based Gli-luciferase reporter assay; assay type: cell-based; conditions: C3H 10T1/2
# [2] = Percentage unbound in dog plasma; assay type: ADME, cell-free, Canis lupus familiaris
# [3] = Free intrinsic clearance in human microsomes; assay type: ADME, Microsome
# [4] = Percentage unbound in rat plasma; assay type: ADME, cell-free
# [5] = Aqueous solubility of the compound; assay type: physicochemical; conditions: buffer
# [6] = Percentage unbound in human plasma; assay type: ADME, cell-free
# [7] = Plasma clearance in rat at 2 mg/kg, iv dosed in 20% PEG400/80% H2O; assay type: ADME, organism-based; parameters: dose 2 mg/kg, route intravenous
# Procedure, shortened: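 Single IV dose of 2 mg/kg formulated in 20% PEG400/80% H2O. Plasma clearance was determined.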
# Cytochrome P450 2C19 = Cytochrome P450 2C19 (Homo sapiens, UniProt P33261); assay: Inhibition of CYP2C19; assay type: ADME
# [8] = Half life in dog at 0.5 mg/kg, iv and 3 mg/kg, po; assay type: ADME, organism-based, Canis lupus familiaris; conditions: in vivo
# Procedure, shortened: (§1)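 In dogs, the IV dose was 0.5 mg/kg in solution in 10% EtOH/20% PEG400/70% PBS. The oral dose was 3 mg/kg in methylcellulose in water.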
# [9] = Fraction unbound in rat liver microsomes; assay type: ADME, Microsome
# Cytochrome P450 1A2 = biological target: T1, Cytochrome P450 1A2 (Homo sapiens, UniProt P05177); assay: Inhibition of CYP1A2; assay type: ADME
# T1 sequence (P05177 whole entry): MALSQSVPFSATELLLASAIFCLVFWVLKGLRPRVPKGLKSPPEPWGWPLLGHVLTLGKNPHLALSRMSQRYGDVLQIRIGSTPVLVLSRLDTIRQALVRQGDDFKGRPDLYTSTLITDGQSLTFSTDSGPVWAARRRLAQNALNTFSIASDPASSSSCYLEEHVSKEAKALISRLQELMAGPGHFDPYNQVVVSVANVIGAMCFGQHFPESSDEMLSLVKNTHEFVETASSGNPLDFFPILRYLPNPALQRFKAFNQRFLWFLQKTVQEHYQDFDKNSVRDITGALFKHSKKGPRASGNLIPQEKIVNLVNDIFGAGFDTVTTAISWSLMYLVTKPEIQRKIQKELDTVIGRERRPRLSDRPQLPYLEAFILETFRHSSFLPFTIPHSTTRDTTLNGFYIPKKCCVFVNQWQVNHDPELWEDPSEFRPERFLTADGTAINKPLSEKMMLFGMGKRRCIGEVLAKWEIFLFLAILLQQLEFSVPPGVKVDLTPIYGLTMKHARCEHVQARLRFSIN
# [10] = Apparent permeability of the compound across apical to basolateral side in human Caco2 cells; assay type: ADME, cell-based; conditions: Caco-2
# Cytochrome P450 2C9 = Cytochrome P450 2C9 (Homo sapiens, UniProt P11712); assay: Inhibition of CYP2C9; assay type: ADME
# Salmonella typhimurium = assay: Induction of genotoxicity in Salmonella typhimurium by Ames test; assay type: toxicity, organism-based; conditions: salmonella enterica subsp. enterica serovar typhimurium
# [11] = Fraction unbound in dog liver microsomes; assay type: ADME, Canis lupus familiaris, Microsome
# [12] = Intrinsic clearance in human microsomes; assay type: ADME, Microsome
# [13] = Clearance in dog at 0.5 mg/kg, iv and 3 mg/kg, po; assay type: ADME, organism-based, Canis lupus familiaris; conditions: in vivo; procedure, shortened: as §1
# Cytochrome P450 2D6 = Cytochrome P450 2D6 (Homo sapiens, UniProt P10635); assay: Inhibition of CYP2D6; assay type: ADME
# [14] = Fraction unbound in human liver microsomes; assay type: ADME, Microsome
# [15] = Lipophilicity, log D of the compound; assay type: physicochemical; conditions: octanol/water
# [16] = Intrinsic clearance in dog microsomes; assay type: ADME, Canis lupus familiaris, Microsome
# [17] = Oral bioavailability in rat at 1 mg/kg; assay type: ADME, organism-based; conditions: in vivo
# Procedure, shortened: (§2)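 Rats received 1 mg/kg IV as a solution in 10% EtOH/20% PEG400/70% PBS. A separate group received 1 mg/kg orally in methylcellulose in water.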
# [18] = Oral bioavailability in dog at 3 mg/kg; assay type: ADME, organism-based, Canis lupus familiaris; conditions: in vivo; procedure, shortened: as §1
# [19] = Induction of genotoxicity in micronucleus by micronucleus test
# [20] = Apparent permeability of the compound across basolateral to apical side in human Caco2 cells; assay type: ADME, cell-based; conditions: Caco-2
# [21] = Volume of distribution at steady state in dog at 0.5 mg/kg, iv and 3 mg/kg, po; assay type: ADME, organism-based, Canis lupus familiaris; conditions: in vivo, read-out: Vdss; procedure, shortened: as §1
# [22] = Volume of distribution at steady state in rat at 1 mg/kg, iv and 1 mg/kg, po; assay type: ADME, organism-based; conditions: in vivo, read-out: Vdss; procedure, shortened: as §2
# [23] = Clearance in rat at 1 mg/kg, iv and 1 mg/kg, po; assay type: ADME, organism-based; conditions: in vivo; procedure, shortened: as §2
# [24] = Intrinsic clearance in rat microsomes; assay type: ADME, Microsome
# Cytochrome P450 3A4 = Cytochrome P450 3A4 (Homo sapiens, UniProt P08684); assay: Inhibition of CYP3A4; assay type: ADME
# [25] = Dissociation constant, pKa of the compound; assay type: physicochemical
# [26] = Half life in rat at 1 mg/kg, iv and 1 mg/kg, po; assay type: ADME, organism-based; conditions: in vivo; procedure, shortened: as §2
# Cytochrome P450 2C8 = biological target: T2, Cytochrome P450 2C8 (Homo sapiens, UniProt P10632); assay: Inhibition of CYP2C8; assay type: ADME
# T2 sequence (P10632 whole entry): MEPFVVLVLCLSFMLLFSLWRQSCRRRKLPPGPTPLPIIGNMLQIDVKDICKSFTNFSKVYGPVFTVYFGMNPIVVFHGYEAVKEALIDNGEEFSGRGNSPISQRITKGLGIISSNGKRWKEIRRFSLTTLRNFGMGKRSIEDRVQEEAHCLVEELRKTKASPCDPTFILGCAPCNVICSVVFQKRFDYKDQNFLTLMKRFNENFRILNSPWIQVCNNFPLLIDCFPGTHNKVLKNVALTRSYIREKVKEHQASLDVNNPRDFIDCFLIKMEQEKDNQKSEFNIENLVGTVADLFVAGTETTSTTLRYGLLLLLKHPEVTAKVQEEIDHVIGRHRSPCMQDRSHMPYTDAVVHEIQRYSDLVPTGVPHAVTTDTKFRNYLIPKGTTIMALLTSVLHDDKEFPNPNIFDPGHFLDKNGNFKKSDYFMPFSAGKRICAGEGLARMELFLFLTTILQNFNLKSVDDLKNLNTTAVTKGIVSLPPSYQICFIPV
# [27] = Oral bioavailability in rat at 5 mg/kg dosed in 0.5% methylcellulose in water; assay type: ADME, organism-based; conditions: in vivo
# Procedure, shortened: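 Oral dosing at 5 mg/kg, formulated in 0.5% methylcellulose in water.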
# [28] = Chemical solubility of the compound in PBS at pH 6.5; assay type: physicochemical
# [29] = Chemical solubility of the compound in SGN at pH 1.2; assay type: physicochemical
# [30] = Fraction absorbed in dog at 5 mg/kg, po; assay type: ADME, organism-based, Canis lupus familiaris; parameters: dose 5 mg/kg, route oral; conditions: in vivo
# [31] = Plasma clearance in dog; assay type: ADME, organism-based, Canis lupus familiaris
# [32] = Drug excretion in rat bile at 2 mg/kg, iv; assay type: ADME, organism-based; parameters: dose 2 mg/kg, route intravenous; conditions: read-out: Drug excretion
# [33] = Drug excretion in rat urine at 2 mg/kg, iv; assay type: ADME, organism-based; parameters: dose 2 mg/kg, route intravenous; conditions: read-out: Drug excretion
# [34] = Oral bioavailability in dog at 5 mg/kg; assay type: ADME, organism-based, Canis lupus familiaris; conditions: in vivo
# Sequence of Protein smoothened (P56726 whole entry): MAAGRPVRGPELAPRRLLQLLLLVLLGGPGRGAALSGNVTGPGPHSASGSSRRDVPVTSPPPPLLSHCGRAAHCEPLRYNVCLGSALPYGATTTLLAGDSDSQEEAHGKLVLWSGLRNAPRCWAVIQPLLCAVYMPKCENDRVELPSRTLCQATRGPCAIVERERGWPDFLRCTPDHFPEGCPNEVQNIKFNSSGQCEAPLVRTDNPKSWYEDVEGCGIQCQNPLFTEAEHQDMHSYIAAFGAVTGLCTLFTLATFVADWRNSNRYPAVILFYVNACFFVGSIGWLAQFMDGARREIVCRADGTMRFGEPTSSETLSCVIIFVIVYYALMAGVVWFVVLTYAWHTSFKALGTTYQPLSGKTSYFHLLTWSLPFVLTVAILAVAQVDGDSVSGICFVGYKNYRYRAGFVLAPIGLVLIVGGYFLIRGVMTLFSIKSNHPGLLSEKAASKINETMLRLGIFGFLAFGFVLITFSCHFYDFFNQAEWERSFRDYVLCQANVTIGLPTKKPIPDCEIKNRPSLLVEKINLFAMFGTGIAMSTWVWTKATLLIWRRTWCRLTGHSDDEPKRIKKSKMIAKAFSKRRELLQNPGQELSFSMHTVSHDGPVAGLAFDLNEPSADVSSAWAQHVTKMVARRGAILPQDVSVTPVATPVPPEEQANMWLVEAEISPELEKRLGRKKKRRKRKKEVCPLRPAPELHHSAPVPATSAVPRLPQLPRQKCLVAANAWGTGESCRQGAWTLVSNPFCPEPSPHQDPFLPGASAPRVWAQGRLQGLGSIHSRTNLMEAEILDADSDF
# Sequence of Protein smoothened (Mus musculus) (P56726 whole entry): as above
# Sequence of Cytochrome P450 2D6 (P10635 whole entry): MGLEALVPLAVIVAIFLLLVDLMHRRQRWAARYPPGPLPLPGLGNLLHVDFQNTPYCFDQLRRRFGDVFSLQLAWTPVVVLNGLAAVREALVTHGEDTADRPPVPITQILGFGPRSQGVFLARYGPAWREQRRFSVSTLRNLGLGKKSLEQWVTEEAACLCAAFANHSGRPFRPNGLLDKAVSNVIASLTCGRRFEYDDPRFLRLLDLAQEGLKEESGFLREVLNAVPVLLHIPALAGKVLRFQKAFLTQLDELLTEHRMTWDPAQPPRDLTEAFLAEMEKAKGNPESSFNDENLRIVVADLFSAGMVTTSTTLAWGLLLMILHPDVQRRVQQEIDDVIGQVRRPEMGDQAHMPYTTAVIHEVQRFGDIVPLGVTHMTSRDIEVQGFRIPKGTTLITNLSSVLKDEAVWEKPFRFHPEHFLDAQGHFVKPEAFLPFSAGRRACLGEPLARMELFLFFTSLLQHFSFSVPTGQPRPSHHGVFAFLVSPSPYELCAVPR
# Sequence of Cytochrome P450 2C19 (P33261 whole entry): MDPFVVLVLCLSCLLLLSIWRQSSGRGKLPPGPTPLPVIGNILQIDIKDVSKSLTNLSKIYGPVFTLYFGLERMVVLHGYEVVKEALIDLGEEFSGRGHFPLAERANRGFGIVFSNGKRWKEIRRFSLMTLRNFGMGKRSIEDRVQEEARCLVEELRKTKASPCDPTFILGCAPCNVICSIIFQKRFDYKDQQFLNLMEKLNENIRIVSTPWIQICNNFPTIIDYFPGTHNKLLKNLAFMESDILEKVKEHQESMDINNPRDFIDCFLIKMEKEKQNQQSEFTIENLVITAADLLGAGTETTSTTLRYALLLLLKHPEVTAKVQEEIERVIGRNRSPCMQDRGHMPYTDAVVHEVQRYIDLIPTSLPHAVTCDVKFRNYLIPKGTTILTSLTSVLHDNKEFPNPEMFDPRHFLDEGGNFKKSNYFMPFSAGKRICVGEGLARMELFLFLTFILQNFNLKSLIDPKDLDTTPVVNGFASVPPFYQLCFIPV
# Sequence of Cytochrome P450 3A4 (P08684 whole entry): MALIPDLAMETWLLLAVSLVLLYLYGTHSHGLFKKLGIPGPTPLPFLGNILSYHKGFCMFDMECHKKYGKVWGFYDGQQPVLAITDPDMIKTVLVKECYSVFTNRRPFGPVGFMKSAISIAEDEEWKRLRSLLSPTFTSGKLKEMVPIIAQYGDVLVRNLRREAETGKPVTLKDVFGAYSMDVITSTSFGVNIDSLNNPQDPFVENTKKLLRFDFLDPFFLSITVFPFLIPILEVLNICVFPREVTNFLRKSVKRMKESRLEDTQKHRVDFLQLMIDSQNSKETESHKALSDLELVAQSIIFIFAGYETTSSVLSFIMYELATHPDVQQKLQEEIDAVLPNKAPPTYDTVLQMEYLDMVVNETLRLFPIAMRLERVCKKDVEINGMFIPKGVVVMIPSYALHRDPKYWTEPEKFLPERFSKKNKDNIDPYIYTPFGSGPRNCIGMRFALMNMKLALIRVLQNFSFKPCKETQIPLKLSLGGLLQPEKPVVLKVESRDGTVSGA
# Sequence of Cytochrome P450 2C9 (P11712 whole entry): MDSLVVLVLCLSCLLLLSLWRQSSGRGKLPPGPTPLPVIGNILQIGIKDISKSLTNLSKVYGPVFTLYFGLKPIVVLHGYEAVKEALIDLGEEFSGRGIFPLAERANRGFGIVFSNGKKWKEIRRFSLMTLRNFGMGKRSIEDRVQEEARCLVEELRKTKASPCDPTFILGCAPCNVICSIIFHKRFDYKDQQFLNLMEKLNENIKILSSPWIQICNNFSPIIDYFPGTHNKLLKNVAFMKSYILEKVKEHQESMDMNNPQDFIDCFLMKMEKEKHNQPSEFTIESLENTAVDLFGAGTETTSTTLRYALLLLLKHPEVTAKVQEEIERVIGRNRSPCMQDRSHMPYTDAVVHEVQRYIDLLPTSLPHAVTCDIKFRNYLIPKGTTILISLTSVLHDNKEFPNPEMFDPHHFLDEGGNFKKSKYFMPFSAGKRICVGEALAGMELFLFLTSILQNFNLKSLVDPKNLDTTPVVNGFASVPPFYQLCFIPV
smiles,measurement,setting,value
CN1CC[C@@H](NC(=O)Nc2ccc(Cl)cc2)C[C@@H]1c1nc2ccccc2[nH]1,IC50,Protein smoothened,0.02 µM
same,Ratio IC50,[1],> 50
CN1CC[C@@H](NC(=O)Nc2ccc3c(c2)OCCO3)C[C@@H]1c1nc2ccccc2[nH]1,IC50,Protein smoothened,0.045 µM
same,Ratio IC50,[1],> 50
CN1CC[C@@H](NC(=O)Nc2ccc(C#N)cc2)C[C@@H]1c1nc2ccccc2[nH]1,Ratio IC50,[1],> 50
O=C(Nc1cccc(-c2nc3ccccc3[nH]2)c1)c1ccc2c(c1)OCCO2,fraction unbound,[2],< 0.01
same,CL free,[3],0.0188 L/h/kg
same,fraction unbound,[4],< 0.01
same,IC50,Protein smoothened,0.005 µM
same,solubility,[5],0.0001 mg/mL
same,fraction unbound,[6],< 0.01
same,clearance,[7],1.5 L/h/kg
CN1CC[C@@H](NC(=O)Nc2cccc(C#N)c2)C[C@@H]1c1nc2ccccc2[nH]1,IC50,Protein smoothened,0.072 µM
same,Ratio IC50,[1],> 50
CN1CC[C@@H](NC(=O)Nc2ccc(C#N)cc2)C[C@@H]1c1nc2ccccc2[nH]1 [GLASDEGIB],IC50,Cytochrome P450 2C19,> 30 µM
same,half-life,[8],2.9 h
same,fraction unbound,[9],0.57
same,fraction unbound,[2],0.141
same,IC50,Cytochrome P450 1A2,> 30 µM
same,Papp A→B,[10],59.8 nm/s
same,IC50,Cytochrome P450 2C9,> 30 µM
same,Activity,Salmonella typhimurium,Non-toxic
same,fraction unbound,[11],0.54
same,CLint scaled,[12],0.378 L/h/kg
same,clearance,[13],0.234 L/h/kg
same,IC50,Cytochrome P450 2D6,> 30 µM
same,fraction unbound,[14],0.61
same,logD,[15],2.48
same,CLint scaled,[16],< 0.84 L/h/kg
same,bioavailability,[17],33%
same,bioavailability,[18],68%
same,fraction unbound,[4],0.109
same,IC50,Protein smoothened,0.005 µM
same,Activity,[19],Non-toxic
same,Papp B→A,[20],156 nm/s
same,Vd,[21],4.3 L/kg
same,Vd,[22],4.8 L/kg
same,clearance,[23],1.86 L/h/kg
same,fraction unbound,[6],0.091
same,CLint scaled,[24],4.02 L/h/kg
same,IC50,Cytochrome P450 3A4,> 30 µM
same,pKa,[25],6
same,half-life,[26],1.4 h
same,IC50,Cytochrome P450 2C8,> 30 µM
CN1CC[C@@H](NC(=O)Nc2cccnc2)C[C@@H]1c1nc2ccccc2[nH]1,IC50,Protein smoothened,0.191 µM
same,Ratio IC50,[1],> 50
O=C(N[C@@H]1CCC[C@H](c2nc3ccccc3[nH]2)C1)c1ccc2c(c1)OCCO2,Papp A→B,[10],850 nm/s
same,IC50,Protein smoothened,0.088 µM
same,Papp B→A,[20],650 nm/s
same,bioavailability,[27],4%
same,solubility,[5],0.037 mg/mL
same,Ratio IC50,[1],18
same,clearance,[7],1.98 L/h/kg
COc1ccc(NC(=O)N[C@@H]2CCN(C)[C@@H](c3nc4ccccc4[nH]3)C2)cc1,IC50,Protein smoothened,0.035 µM
same,Ratio IC50,[1],> 50
CN1CC[C@@H](NC(=O)Nc2ccc(C#N)cc2)C[C@@H]1c1nc2ccccc2[nH]1.Cl.O,solubility,[28],1.15 mg/mL
same,solubility,[5],0.02 mg/mL
same,solubility,[29],> 69 mg/mL
CN1CC[C@@H](NC(=O)Nc2ccc(C(F)(F)F)cc2)C[C@@H]1c1nc2ccccc2[nH]1,IC50,Protein smoothened,0.005 µM
same,Ratio IC50,[1],> 50
CN1CC[C@@H](NC(=O)c2ccc3c(c2)OCCO3)C[C@@H]1c1nc2ccccc2[nH]1,Fa,[30],> 50%
same,clearance,[31],1.08 L/h/kg
same,dose excreted,[32],< 5%
same,IC50,Protein smoothened,0.043 µM
same,dose excreted,[33],< 5%
same,Ratio IC50,[1],9
same,bioavailability,[34],33%
same,clearance,[7],> 4.2 L/h/kg
CN1CC[C@@H](NC(=O)Nc2ccccc2)C[C@@H]1c1nc2ccccc2[nH]1,IC50,Protein smoothened,0.103 µM
same,Ratio IC50,[1],> 50
